# Measurements from ChEMBL document CHEMBL4513216, “Probing the Open Global Health Chemical Diversity Library for Multistage-Active Starting Points for Next-Generation Antimalarials” (ACS Infect Dis, 2020).
# Assay: Toxicity liver stage against HepG2, at 10uM
# Assay type: cell-based
# Design: test concentration 10 uM, cell line HepG2-A16-CD81EGFP
# Conditions: human, HepG2-A16-CD81EGFP cells; read-out: INHIBITION
# Method in brief: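 Uninfected HepG2-A16-CD81EGFP cells, 3 × 10^3 per well, 1536-well, plated on prespotted compound at 10 μM final, parasite-free screening media added to match infected plates; puromycin 10 μM positive, DMSO 0.5% negative; run in parallel with 48 h PbLuc assay at 37 °C, 5% CO2; viability by CellTiter-Glo luminescence, normalized to controls.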
row,Compound,cytotoxicity at 10 µM [%]
1,O=C(Cn1cccn1)Nc1ccc(N2CCOCC2)cc1,-2.51
2,c1cnc(N2C[C@H](OCC3CCOCC3)[C@H]3COC[C@H]32)nc1,-1.92
3,Cn1nnc2c1C(COCC1CC1)CN(C(=O)[C@H]1CCCO1)C2 (stereo partly specified),-8.01
4,CO[C@@H]1CO[C@@]2(CCN(C(=O)COc3ccccc3C)C2)C1,9.95
5,COc1cccc(CN2CCCC3(CCN(C(=O)c4ccco4)C3)C2)c1 (stereo unspecified),6.34
6,O=C(NCCn1cccn1)c1nnc2ccccc2n1,-2.41
7,Cc1cc(C(=O)N(C)Cc2cnn(C)c2C)n(C)n1,8.19
8,COc1c(Br)c(C(=O)NC2CCCC2)nn1C,6.44
9,CS(=O)(=O)N1CC(c2n[nH]c3ncccc23)C1,-23.4
10,OCC1CCCN(Cc2c(C3CCCC3)[nH]c3ncccc23)C1 (stereo unspecified),6.35
11,Cc1nnsc1C(=O)N1CC[C@H](c2ccccc2)[C@@H]2[C@H]1CCCCN2C,-17.6
12,CCOc1nnc(CN(CC)CC(=O)Nc2c(F)cccc2F)s1,-2.62
13,COCc1cccc(CNc2cnn(C(C)(C)C)c(=O)c2Cl)c1,59.2
14,CCc1nnc2n1CCN(c1nc(C)cc(N(C)C)n1)C2,-5.89
15,COC(=O)c1cccc(C(=O)N(CCC#N)CC(C)(C)C)c1,7.72
16,CC(C)(C)Oc1ccncc1NCc1cscn1,15.7
17,Cc1cc(C)n(CCN2CCC(N(C)Cc3noc(C4CC4)n3)C2)n1 (stereo unspecified),-2.92
18,CN1CCN(c2ccc(NCc3ccsc3)cn2)CC1,2.97
19,COc1ccc(-c2nnc(C(C)N3CCC4(CC3)OCCO4)o2)cc1 (stereo unspecified),12.5
20,COc1ccccc1NC(=O)CC(C)NCCc1sc(C)nc1C (stereo unspecified),4.82
21,CCN(C(=O)CN1CCCN(c2nc(C)ns2)CC1)C1CC1,-4.08
22,Cc1cnn(C2CN(CCOc3cccc(C#N)c3)C2)c1,5.62
23,c1csc(CCNC2CCc3ncnn3C2)c1 (stereo unspecified),17.3

row,Compound,cytotoxicity at 10 µM [%]
1,Cc1noc(C(C)N2CCN(c3ncnc4sccc34)CC2)n1 (stereo unspecified),8.38
2,CC(C)c1noc(C(C)S(=O)(=O)Cc2nc(C3CC3)no2)n1 (stereo unspecified),-0.828
3,COc1ccc(CN(C)CCS(=O)(=O)c2ccc(Cl)cc2)cc1OC,2.68
4,CCC(=O)CNC(=O)CCn1nc2ccccn2c1=O,9.5
5,COCCNC(=O)Nc1cc2c(cc1SC)OCCO2,-3.59
6,NC(=O)C1CCN(C(=O)C2SCCc3sccc32)CC1 (stereo unspecified),-6.02
7,C=C(C)Cn1nnc(C2(NC(=O)c3ccccc3)CCCC2)n1,7.09
8,NC(=O)C1CCCN1Cc1cccc(NC(=O)c2cc(Cl)cc(Cl)c2)c1 (stereo unspecified),21.3
9,CN(Cc1ccco1)Cc1ccccc1CNC(=O)c1cnc[nH]1,2.6
10,CC(c1cccnc1)N(C)Cc1ccccn1 (stereo unspecified),0.423
11,NCC(c1ccc(Cl)cc1)N1CCc2sccc2C1 (stereo unspecified),6.33
12,CCNC(=O)CN1CCC(OCC2CCCO2)CC1 (stereo unspecified),-3.78
13,CCCNC(=O)CCNC(=O)N1CCc2c(F)ccc(F)c2C1,-9.91
14,O=S(=O)(N1CCCCCC1)N1CCN(Cc2ccc(F)cc2Br)CC1,-132
15,NC(=O)Nc1cccc(C(=O)N(Cc2ccncc2)C2CC2)c1,-2.34
16,CN(C)c1nc(N)nc(CN2CCCC2c2cccs2)n1 (stereo unspecified),5.21
17,Cc1noc(C)c1CCC(=O)Nc1ccn(C)n1,-2.4
18,Cc1cc(O)ncc1NS(=O)(=O)c1cccc(F)c1F,0.753
19,CN(Cc1ccncc1)C(CO)c1cccc(F)c1 (stereo unspecified),2.35
20,Cc1oc(-c2ccccc2)nc1CN1CCC(c2ccnn2C)CC1,15.6
21,COc1ccc(C(N)=O)cc1NCc1ncc(-c2cccs2)o1,8.2
22,CCN(C(=O)Nc1nccs1)C(C)c1cccc(O)c1 (stereo unspecified),-2.11
23,O=C(COCCOc1ccccc1)Nc1ccnn1CC1CCOC1 (stereo unspecified),1.88

row,Compound,cytotoxicity at 10 µM [%]
1,CCOc1cc(CNC(=O)c2cnn(CC)c2C(F)(F)F)ccn1,16.8
2,Cc1nn(C)cc1C(C)Nc1ncc(C(N)=O)cc1Cl (stereo unspecified),3.68
3,Cc1c(C(=O)NCCC(=O)N2CCCC2)cccc1-c1ccccn1,1.39
4,Cc1noc(-c2cccnc2N(C)Cc2cscn2)n1,-4.23
5,CSCC(=O)Nc1ncn(Cc2cccc(Br)c2)n1,-12
6,COCCn1c2c(ccc1=O)CC(NC(=O)c1cscn1)CC2 (stereo unspecified),-97
7,CC(C)CCN1CCc2nc(N3CCOCC3)nc(NC(C)C)c2C1,-113
8,CCCN1CCc2nc(N3CCOCC3)nc(NC(C)C)c2C1,-111
9,CC[C@@H](CO)Nc1nccc(-c2c[nH]c3cc(C(=O)OC)ccc23)n1,67.7
10,Cc1ncc(-c2ccnc(SCCN(C)C)n2)c(-c2ccco2)n1,-7.25
11,CCC(CO)N(Cc1cccs1)C(=O)Cc1ccc(O)cc1 (stereo unspecified),6.57
12,O=C(O)c1cccnc1N1CCN(Cc2ccc(F)cc2)C(CCO)C1 (stereo unspecified),12.3
13,c1ccc(-c2cccc(N3CCC(NCCc4cscn4)CC3)c2)cc1,3.58
14,O=C1CCC(C(=O)N2CCOC(Cc3ccccc3Cl)C2)=NN1 (stereo unspecified),-0.108
15,CC1(C)CC(CC(=O)N2CC(C)(C)[C@@](C)(O)C2)CC(C)(C)N1,-4.84
16,O=C(CN1CCOc2ccccc2C1)N1Cc2cnn(CCO)c2C1,-3.24
17,Cn1ncc2c(NCCOCc3ccccc3)nc(C3CCCC3)nc21,9.67
18,CC(C)Oc1cccc(F)c1C(C(=O)O)N(C)Cc1ccon1 (stereo unspecified),-33.5
19,COc1ccc(OC2CCN(C(=O)c3ccc(C(C)=O)s3)CC2)cc1,3.58
20,O=C(CC1=CSC2=NCCN12)N1CCCC(CCc2cccc(F)c2)C1 (stereo unspecified),5.21
21,CC(C)(C)c1ncc(C(=O)NCCSc2ccccn2)c(O)n1,-0.494
22,O=C(c1ccc(S(=O)(=O)NCC(F)F)cc1)N1C[C@H]2CNC[C@H]2C1,-13
23,OC1CCN([C@@H]2CCN(c3nc(-c4ccccc4)no3)C[C@H]2O)CC1,-9.88

row,Compound,cytotoxicity at 10 µM [%]
1,O=C1NCC2(CCN(C(=O)c3ccc4c(c3)CCCO4)CC2)O1,-5.8
2,Cc1ccccc1C(=O)NC[C@@H]1CCN(C(=O)C2(O)CCCC2)C[C@H]1O,-38.7
3,Cc1nc(-c2cccnc2)ncc1C(=O)N1CCC(C(C)N(C)C)CC1 (stereo unspecified),-1.8
4,Cc1cc(N2CCC(n3cc(CN4CCC[C@@H]4CO)nn3)CC2)ccn1,4.9
5,CC(C)n1cc(C(=O)NCCCc2csc(N)n2)cn1,-4.36
6,CCOCCN(CCOCC)c1nc(C)nc2sccc12,-126
7,COCCn1ccnc1CN(Cc1ccccn1)Cc1sccc1C,2.16
8,CN(C)C(=O)c1cc2c(s1)CCN(C(=O)CCCN1CCCCC1)C2,-41.4
9,COc1cc(-c2cc(-c3ccn(C)c3)nc(N)c2C#N)cc(OC)c1O,-7.77
10,CCC[C@H]1CN(c2nc(CO)cs2)C[C@@H]1NC(=O)C1(COC)CC1,-2.87
11,Cc1ccc(CN2CC3(CCNCC3)CCC2=O)c(F)c1F,4.95
12,CCc1nc(C)c(CN2CCOC(CCCC(C)C)C2)[nH]1 (stereo unspecified),-20
13,CC(Cn1cncn1)NC(=O)c1cn(Cc2ccccc2F)nn1 (stereo unspecified),-1.62
14,Cc1cc(=O)c2cc(F)ccc2n1CC(=O)O,0.753
15,CSc1nccc(N2CCC3(CCCN(Cc4cccc(C)c4)C3)C2)n1 (stereo unspecified),12.1
16,Cc1cn(Cc2ccc(F)c(F)c2)nc1N,-13.5
17,Cc1csc(N2CCN(CC(=O)Nc3ccncc3)CC2C)n1 (stereo unspecified),29.3
18,Cn1cnc2c1CCN(Cc1csc(-c3ccccc3F)n1)C2,-4.25
19,CCn1ccnc1CN1CCN(Cc2cccc(C#N)c2)CC1,-22.3
20,Cc1ccnc(NC(=O)c2ccc(-n3ncc(C#N)c3N)cc2)c1,1.22
21,CCc1cccc(N2CCC(NC(=O)c3ccoc3C)CC2)c1,-10.8
22,CSc1sc(NC(=O)Cc2c(C)nc(C)[nH]c2=O)nc1C,-1.29
23,CCCn1nc2c(cc1=O)CN(CCS(C)(=O)=O)CC2,-8.87

row,Compound,cytotoxicity at 10 µM [%]
1,COc1cc2c(cc1CNCc1cccnc1-n1cccn1)OC(C)C2 (stereo unspecified),4.6
2,CCCC(=O)N(CCCN1CCOCC1)c1nc2c(Cl)cccc2s1,-12.8
3,Cc1cnc(N2CCC3(CC2)CC3CN(C)Cc2cccnc2)nc1 (stereo unspecified),-0.37
4,CN(C)CCOCc1nnc2n1CCN(Cc1ccc(F)cc1)CC2,-5.63
5,COCC1CC2(CCN(Cc3nccs3)CC2)CN1Cc1ccccn1 (stereo unspecified),-98.4
6,CCn1cc2c(n1)CN(Cc1ccc(F)cc1)CC2COCC1CC1 (stereo unspecified),-69
7,Cc1ccc(N2CC[C@@H]3[C@@H]2CCN3C(=O)Cc2ccccc2)nn1,-93.1
8,CCN(CC)c1ccc2ccc(C(=O)N3CCCCO3)cn12,5.33
9,O=C1COC2(CCN(c3ncccn3)CC2)CN1,12.9
10,CN(C)C(=O)NC[C@@H]1OC[C@H]2CN(Cc3cccc(F)c3)CC[C@H]21,4.93
11,Cc1ccc(CN2CC3(CCN(C(=O)c4cccnc4)C3)C2)o1,-79.6
12,O=C([C@H]1COC[C@H]2CN(C3CCCC3)C[C@H]21)N1CCCO1,2.14
13,CCCS(=O)(=O)N1CCC2(CC1)CC(N1CCCC1)c1ccccc12 (stereo unspecified),-0.664
14,O=C1CC2(CCCCN2C(=O)Cc2ccccc2)CN1c1cccnc1 (stereo unspecified),-2.71
15,c1ccc(O[C@H]2CO[C@@]3(CCN(Cc4ccc5c(c4)OCO5)C3)C2)nc1,-76.4
16,Cn1ccnc1C(=O)N1CCC2(CCN2c2ncccn2)C1 (stereo unspecified),-0.736
17,Cc1ccc(CN2Cc3nnn(C)c3C(COCC3CC3)C2)s1 (stereo unspecified),4.27
18,c1cc(CO[C@@H]2CC[C@H]3[C@H]2OCCN3CC2CCOCC2)ccn1,26.9
19,CN1[C@@H]2CC[C@H]1CN(c1nc(-c3ccncc3)nc3c1cnn3C)CC2,38.7
